A short description of data set [1]: Dissociation constant, pKa of the compound. In kind it is physicochemical.
A further data set relates to HepG2. Kind of data set: Cytotoxicity against human HepG2 cells assessed as intracellular ATP level after 72 hrs by Celltiter-Glo luminescent assay. It counts as cell-based. The following applies: HepG2, 72 h. On the technique in general: ATP-based viability assays read luminescence as a measure of living cells.
The nature of data set [2]: Ratio of EC50 for human HepG2 cells to EC50 for Plasmodium falciparum K1 infected in human erythrocytes.
For data set [3], the system named is Plasmodium falciparum. Kind of data set: Antimalarial activity against chloroquine-sensitive Plasmodium falciparum 3D7 infected in human erythrocytes assessed as reduction in parasitemia after 72 hrs by spectrophotometry. In kind it is functional, organism-based. The note with it: 3D7, 72 h.
The nature of data set [4]: Solubility of the compound at pH 7.4 after 18 hrs by UV spectroscopic analysis. In kind it is physicochemical. The note with it: buffer. The essentials: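 Kinetic solubility. A 10 mM stock is diluted 1:100 into PBS pH 7.4 and incubated 18 h at room temperature, then filtered; the filtrate is mixed 1:1 with 1-propanol. UV spectrum (250–500 nm) compared by AUC with a 1-propanol/PBS reference. Single experiment in triplicate.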

Data set [5] concerns Plasmodium falciparum. Put plainly: Ratio of EC50 for chloroquine-resistant Plasmodium falciparum K1 infected in human erythrocytes to EC50 for chloroquine-sensitive Plasmodium falciparum 3D7 infected in human erythrocytes. It counts as functional.
Data set [6] deals with Plasmodium falciparum. Put plainly: Antimalarial activity against chloroquine-resistant Plasmodium falciparum K1 infected in human erythrocytes assessed as reduction in parasitemia after 72 hrs by spectrophotometry. It counts as functional, organism-based. The following applies: K1, 72 h.
Data set [7] can be described thus: Ratio of EC50 for human HepG2 cells to EC50 for Plasmodium falciparum 3D7 infected in human erythrocytes.
A short description of data set [8]: Permeability of the compound at pH 7.4 after 30 mins by PAMPA. The following applies: read-out: permeability. It counts as ADME. The essentials:
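PAMPA at pH 7.4. A 10 mM DMSO stock is diluted into system solution buffer; its UV spectrum serves as reference. Membrane painted with GIT lipid, acceptor chamber holds acceptor solution buffer. Sandwich stirred for 30 min, aqueous boundary layer set to 40. Donor and acceptor UV spectra read at 250–500 nm. Permeability coefficient from the AUCs of reference, donor and acceptor. Single experiment in triplicate.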
(The PAMPA barrier holds no transporters, so it reflects passive diffusion.)

Values after ≈ are worked out from the molar mass of the structure shown.

A word on the pKa: it is the negative logarithm of the acid dissociation constant. What is called EC50 is the concentration giving half of the maximal effect. One may read the solubility as the concentration that dissolves in the medium under given conditions. Higher therefore signals a readily soluble substance. With `COc1ccc(F)cc1CNCCCNc1ccnc2cc(Oc3ccc(F)cc3)ccc12`, in [1], the pKa is 9.28. The EC50 with HepG2 came out at 6600 nM; with Plasmodium falciparum [3], 297 nM; in the data set with Plasmodium falciparum [6], 135 nM. In addition, the “Ratio EC50” value in [2] is 49; in the data set with Plasmodium falciparum [5], 0.5; in [7], 22. The concentration in solution in data set [4] (solubility at 18 h) was 14.5 µM (≈ 6.52 µg/mL). Further, in data set [8], the Papp at 0.5 h was found to be 317 ×10⁻⁶ cm/s.

For `COc1ccc(F)cc1CNCCCNc1ccnc2cc(CCc3ccccc3)ccc12`, the pKa in data set [1] stood at 9.47. Moreover, the values for the EC50 with HepG2, with Plasmodium falciparum [3] and in the data set with Plasmodium falciparum [6] were 4240 nM, 132 nM and 2140 nM, respectively. Besides, the “Ratio EC50” value in data set [2] is 2; with Plasmodium falciparum [5], 16.2; in [7], 32.1. Moreover, the concentration in solution in data set [4] (solubility at 18 h) was 4.2 µM (≈ 1.86 µg/mL). In [8], the Papp at 0.5 h is 23 ×10⁻⁶ cm/s.

Compound `COc1cccc(CNCCCNc2ccnc3cc(Cc4ccc5c(c4)OCO5)ccc23)c1O` gave a pKa in data set [1] of 9.47. The values for the EC50 in the data set with HepG2, in the data set on Plasmodium falciparum [3] and in the data set with Plasmodium falciparum [6] were 1140 nM, 8 nM and 50 nM, respectively. Further, the “Ratio EC50” value is given as 22.7 in data set [2], 6 with Plasmodium falciparum [5] and 135.4 in data set [7]. The compound also returned a solubility at 18 h in data set [4] of 32 µM (≈ 15.1 µg/mL). Moreover, the Papp at 0.5 h in data set [8] turned out to be 237 ×10⁻⁶ cm/s.

In turn, `COc1ccc(Oc2ccc3c(NCCCNCc4ccc5c(c4)OCO5)ccnc3c2)cc1` had a pKa in data set [1] of 9.28. Besides, the EC50 with HepG2 is 7900 nM; in the data set on Plasmodium falciparum [3] it was 46 nM; in the data set on Plasmodium falciparum [6], 1420 nM. The entries for the “Ratio EC50” value (in data set [2]; in the data set on Plasmodium falciparum [5]; in [7]) were 6, 30.9 and 172, respectively. In data set [4], this compound returned a solubility at 18 h of 14.5 µM (≈ 6.63 µg/mL). Further, in [8], the Papp at 0.5 h was found to be 317 ×10⁻⁶ cm/s.

In [1], `CN(C)c1cccc(Oc2ccc3c(NCCCNCc4ccc5c(c4)OCO5)ccnc3c2)c1` came in with a pKa of 9.28. Moreover, the EC50 in the data set with HepG2 was 16000 nM; in the data set with Plasmodium falciparum [3], 1360 nM; in the data set with Plasmodium falciparum [6], 3930 nM. For the same compound, the “Ratio EC50” value in [2] was found to be 4; in the data set on Plasmodium falciparum [5], 2.9; in data set [7], 12. Besides, the concentration in solution in [4] (solubility at 18 h) came to 14.5 µM (≈ 6.82 µg/mL). Besides, in [8], the Papp at 0.5 h stood at 317 ×10⁻⁶ cm/s.

Take `COc1ccc(F)cc1CNCCCNc1ccnc2cc(-c3cccc4ccccc34)ccc12`: the pKa in [1] came out at 9.47. The EC50 with HepG2 stood at 16000 nM; with Plasmodium falciparum [3] it was 1150 nM; with Plasmodium falciparum [6] it was 1030 nM. The “Ratio EC50” value is recorded as 15.5 in data set [2], 0.9 in the data set on Plasmodium falciparum [5] and 13.9 in data set [7]. This compound displayed a solubility at 18 h in [4] of 32 µM (≈ 14.9 µg/mL). In addition, the Papp at 0.5 h in data set [8] came to 237 ×10⁻⁶ cm/s.

Regarding `FC(F)(F)c1cccc(Cc2ccc3c(NCCCNCc4ccc5c(c4)OCO5)ccnc3c2)c1`, in data set [1], the pKa worked out at 9.47. Further, the EC50 was 2200 nM with HepG2, 39 nM in the data set with Plasmodium falciparum [3] and 1310 nM in the data set on Plasmodium falciparum [6]. Moreover, the “Ratio EC50” value was 1.7 in data set [2], 33.5 in the data set with Plasmodium falciparum [5] and 56.1 in data set [7]. Besides, the concentration in solution in data set [4] (solubility at 18 h) came to 4.2 µM (≈ 2.07 µg/mL). Moreover, the Papp at 0.5 h in [8] turned out to be 23 ×10⁻⁶ cm/s.

The compound `CC(C)Cc1ccc2c(NCCCNCc3ccc4c(c3)OCO4)ccnc2c1` registered a pKa in data set [1] of 9.47. Also, the EC50 was found to be 2380 nM in the data set on HepG2, 66 nM in the data set with Plasmodium falciparum [3] and 1810 nM in the data set with Plasmodium falciparum [6]. For the same compound, the “Ratio EC50” value in data set [2] is given as 1.3; in the data set on Plasmodium falciparum [5] it was 27.7; in [7], 36.3. This compound showed a solubility at 18 h in [4] of 4.2 µM (≈ 1.64 µg/mL). In addition, the Papp at 0.5 h in data set [8] was 23 ×10⁻⁶ cm/s.

`c1ccc(CCc2ccc3c(NCCCNCc4ccco4)ccnc3c2)cc1` came in with a pKa in [1] of 9.47. The EC50 in the data set on HepG2 came to 16000 nM; in the data set with Plasmodium falciparum [3], 46 nM; with Plasmodium falciparum [6], 2930 nM. In addition, the “Ratio EC50” value in data set [2] was 5.5; with Plasmodium falciparum [5], 63.7; in [7], 347.8. In addition, the solubility at 18 h in data set [4] amounted to 4.2 µM (≈ 1.62 µg/mL). The Papp at 0.5 h in [8] was 23 ×10⁻⁶ cm/s.

The compound `Cc1cc(C)cc(Cc2ccc3c(NCCCNCc4ccc5c(c4)OCO5)ccnc3c2)c1` registered a pKa in data set [1] of 9.47. Further, the EC50 was found to be 2250 nM in the data set with HepG2, 41 nM with Plasmodium falciparum [3] and 1040 nM in the data set on Plasmodium falciparum [6]. The “Ratio EC50” value is recorded as 2.2 in data set [2], 25.6 with Plasmodium falciparum [5] and 55.5 in data set [7]. In data set [4], the concentration in solution (solubility at 18 h) was 4.2 µM (≈ 1.91 µg/mL). Further, the Papp at 0.5 h in [8] came out at 23 ×10⁻⁶ cm/s.

In data set [1], `COc1ccc(F)cc1CNCCCNc1ccnc2cc(-c3ccc(F)cc3)ccc12` showed a pKa of 9.47. Also, the results for the concentration giving a half-maximal response (EC50) with HepG2, in the data set with Plasmodium falciparum [3] and in the data set with Plasmodium falciparum [6] were 770 nM, 18 nM and 97 nM, respectively. Besides, the entries for the “Ratio EC50” value (in data set [2]; with Plasmodium falciparum [5]; in data set [7]) were 7.9, 5.5 and 44, respectively. The concentration in solution in [4] (solubility at 18 h) was 32 µM (≈ 13.9 µg/mL). Further, the Papp at 0.5 h in data set [8] turned out to be 237 ×10⁻⁶ cm/s.

For `c1ccc(-c2ccc3c(NCCCNCc4ccc5c(c4)OCO5)ccnc3c2)cc1`, in [1], the pKa turned out to be 9.47. Moreover, the EC50 in the data set on HepG2 is 4070 nM; with Plasmodium falciparum [3], 17 nM; in the data set with Plasmodium falciparum [6], 29 nM. Besides, the “Ratio EC50” value amounted to 138.9 in [2], 1.7 with Plasmodium falciparum [5] and 234 in data set [7]. The compound further returned a solubility at 18 h in data set [4] of 32 µM (≈ 13.2 µg/mL). In addition, the Papp at 0.5 h in data set [8] is 237 ×10⁻⁶ cm/s.

`COc1cccc(CNCCCNc2ccnc3cc(Cc4ccc(C#N)cc4)ccc23)c1O`: the pKa in data set [1] is 9.47. The EC50 stood at 7150 nM in the data set with HepG2, 11 nM in the data set on Plasmodium falciparum [3] and 5440 nM in the data set with Plasmodium falciparum [6]. The “Ratio EC50” value in [2] came out at 1.3; with Plasmodium falciparum [5] it was 514; in data set [7] it was 674.8. The same compound showed a solubility at 18 h in [4] of 4.2 µM (≈ 1.9 µg/mL). The Papp at 0.5 h in [8] came to 23 ×10⁻⁶ cm/s.

For `COc1cccc(Oc2ccc3c(NCCCNCc4cccc(OC)c4O)ccnc3c2)c1`, in data set [1], the pKa turned out to be 9.28. The figures for the EC50 in the data set on HepG2, with Plasmodium falciparum [3] and with Plasmodium falciparum [6] were 5300 nM, 72 nM and 3030 nM, respectively. In addition, the “Ratio EC50” value in [2] is recorded as 2; with Plasmodium falciparum [5], 42; in data set [7] it was 74. The compound further showed a solubility at 18 h in data set [4] of 14.5 µM (≈ 6.66 µg/mL). Also, the Papp at 0.5 h in data set [8] is 317 ×10⁻⁶ cm/s.

As for `c1coc(CNCCCNc2ccnc3cc(-c4cccc5ccccc45)ccc23)c1`, the pKa in data set [1] was 9.47. For the same compound, the EC50 in the data set on HepG2 came out at 5600 nM; with Plasmodium falciparum [3], 31 nM; with Plasmodium falciparum [6] it was 1300 nM. In addition, the “Ratio EC50” value in [2] was determined as 4.3; with Plasmodium falciparum [5], 41.2; in data set [7], 178.2. Further, the solubility at 18 h in data set [4] stood at 32 µM (≈ 13 µg/mL). Also, in data set [8], the Papp at 0.5 h is 237 ×10⁻⁶ cm/s.

`COc1cccc(CNCCCNc2ccnc3cc(Cc4cccc(C(F)(F)F)c4)ccc23)c1O`: the pKa in [1] is 9.47. In addition, the EC50 with HepG2 turned out to be 1720 nM; in the data set on Plasmodium falciparum [3], 25 nM; in the data set on Plasmodium falciparum [6], 2190 nM. Further, the “Ratio EC50” value in [2] is reported as 0.8; in the data set with Plasmodium falciparum [5], 87.9; in data set [7], 69. The concentration in solution in data set [4] (solubility at 18 h) was 4.2 µM (≈ 2.08 µg/mL). Besides, in data set [8], the Papp at 0.5 h turned out to be 23 ×10⁻⁶ cm/s.

The values are drawn from ChEMBL document CHEMBL1833887, “Synthesis and evaluation of 7-substituted 4-aminoquinoline analogues for antimalarial activity” (J Med Chem, 2011).
